Entries after “also recorded” stand apart in the source; their conditions may differ. Where two headings read alike, the source gives them in different places.
How the values were obtained:
hCA I = hCA I (Homo sapiens, UniProt P00915); assay: stopped-flow CO2 hydration assay, hCA I; type: biochemical
Outline: (§1)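 Recombinant in-house enzyme, preincubated 15 min at room temperature with inhibitor. Inhibitor stock was 0.1 mM in water, diluted down to 0.01 nM. CO₂ (1.7–17 mM) hydration was followed by stopped-flow with 0.2 mM phenol red at 557 nm, in 20 mM HEPES pH 7.5 with 20 mM Na₂SO₄, over 10–100 s. Initial rates came from six traces and were corrected for the uncatalysed rate. Ki was obtained by non-linear least squares, mean of ≥3 measurements.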

hCA II [1] = molecular target: T1, hCA II (Homo sapiens, UniProt P00918); assay: stopped-flow CO2 hydration assay, hCA II; type: biochemical
Outline: as §1

hCA VI = hCA VI (Homo sapiens, UniProt P23280); assay: stopped-flow CO2 hydration assay, hCA VI; type: biochemical
Sequence of hCA VI (P23280 18-308): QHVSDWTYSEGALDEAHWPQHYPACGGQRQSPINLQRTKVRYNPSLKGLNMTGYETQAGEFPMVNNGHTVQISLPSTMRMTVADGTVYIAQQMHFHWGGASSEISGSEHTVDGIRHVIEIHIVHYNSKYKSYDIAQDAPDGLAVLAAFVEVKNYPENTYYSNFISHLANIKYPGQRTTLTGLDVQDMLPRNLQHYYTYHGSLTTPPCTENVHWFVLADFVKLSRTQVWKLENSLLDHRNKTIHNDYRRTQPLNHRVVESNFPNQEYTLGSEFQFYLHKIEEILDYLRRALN

hCA IX = hCA IX (Homo sapiens, UniProt Q16790); assay: stopped-flow CO2 hydration assay, hCA IX; type: biochemical; settings: for SI I/IX: ratio of KI hCA I to KI hCA IX; for SI II/IX: ratio of KI hCA II to KI hCA IX
hCA XII = hCA XII (Homo sapiens, UniProt O43570); assay: stopped-flow CO2 hydration assay, hCA XII; type: biochemical; settings: for SI I/XII: ratio of KI hCA I to KI hCA XII
Sequence of hCA XII (O43570 25-354): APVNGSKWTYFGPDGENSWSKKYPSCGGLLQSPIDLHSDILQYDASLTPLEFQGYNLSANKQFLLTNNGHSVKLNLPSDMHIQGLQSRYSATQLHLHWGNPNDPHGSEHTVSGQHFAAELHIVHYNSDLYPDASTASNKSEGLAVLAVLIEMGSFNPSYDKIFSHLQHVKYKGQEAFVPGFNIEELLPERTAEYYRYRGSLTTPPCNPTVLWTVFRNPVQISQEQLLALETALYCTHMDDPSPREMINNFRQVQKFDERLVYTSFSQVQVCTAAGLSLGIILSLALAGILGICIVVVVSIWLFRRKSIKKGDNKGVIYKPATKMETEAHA

hCA II [2] = molecular target: T1, hCA II; settings: read-out: KI hCA II; stopped-flow hydration assay; values marked *; cited from earlier work
[3] = system: non-small cell lung carcinoma A549; assay: cell proliferation, CCK-8 assay, A549; type: cell-based; settings: A549 cells, 72 hours, hypoxic conditions
[4] = system: pancreatic epithelioid carcinoma PANC-1; assay: cell proliferation, CCK-8 assay, PANC-1; type: cell-based; settings: PANC-1 cells, 72 hours, hypoxic conditions
MDA-MB-231 cells = assay: cell proliferation assay, cell counting by flow cytometry; type: cell-based, human; settings: MDA-MB-231, 72 hours, hypoxic conditions
Outline: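 MDA-MB-231 cells were grown in DMEM with 10% FBS, 1% penicillin/streptomycin and 1% glutamine, kept at low passage, and held under hypoxia (1% O₂, 5% CO₂). Cells were seeded at 10.000 per well and treated in 1% FBS with increasing compound concentrations for 72 h at 37 °C. They were then detached with trypsin/2 mM EDTA and counted by flow cytometry. Counts are given as % of untreated control (mean ± SEM) with IC₅₀.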

Sequence of hCA I (P00915 whole entry): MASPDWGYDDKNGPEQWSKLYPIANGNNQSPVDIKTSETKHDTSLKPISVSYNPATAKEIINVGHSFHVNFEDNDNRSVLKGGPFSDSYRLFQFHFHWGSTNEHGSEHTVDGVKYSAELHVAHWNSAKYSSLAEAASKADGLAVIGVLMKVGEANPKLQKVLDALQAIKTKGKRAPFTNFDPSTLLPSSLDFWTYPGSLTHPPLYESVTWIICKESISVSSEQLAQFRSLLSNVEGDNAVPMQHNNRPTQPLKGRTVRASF

SMILES | Ki (hCA I) [nM] | Ki (hCA II [1]) [µM] | Ki (hCA VI) [nM] | Ki (hCA IX) [nM] | SI I/IX (hCA IX) | SI II/IX (hCA IX) | SI I/XII (hCA XII) | Ki (hCA II [2]) [nM] | antiproliferative effect [3] | antiproliferative effect [4] | anti-proliferative effect (MDA-MB-231 cells) | Ki (hCA XII; KI hCA XII, stopped-flow hydration assay) [nM] | SI II/XII (hCA XII; ratio of KI hCA II to KI hCA XII)
Cc1cn([C@H]2C[C@H](N=[N+]=[N-])[C@@H](CO)O2)c(=O)[nH]c1=O [AZT, azidothymidine, reference compound] | 250 | 0.0121 | 505 | 25.7 | 9.73 | 0.47 | 43.86 | 684 |  |  |  |  | 
C#Cc1cccc(Nc2ncnc3cc(OCCOC)c(OCCOC)cc23)c1 [ERL, erlotinib] |  |  | 453 |  |  |  |  | 3980 | displayed an antiproliferative effect | displayed an antiproliferative effect | mild reduction of cell proliferation; also recorded: low efficacy |  | 
NS(=O)(=O)c1ccc(NC(=O)Nc2ccc(F)cc2)cc1 [SLC-0111] |  |  |  |  |  |  |  |  | ineffective | ineffective |  |  | 
COCCOc1cc2ncnc(Nc3cccc(-c4cn(CCOCCOCCOCCOCCOCCNC(=S)NCCc5ccc(S(N)(=O)=O)cc5)nn4)c3)c2cc1OCCOC [compound 14d, 4-(22-(4-(3-((6,7-Bis(2-methoxyethoxy)quinazolin-4-yl)amino)phenyl)-1H-1,2,3-triazol-1-yl)-4-thioxo-8,11,14,17,20-pentaoxa-3,5-diazadocosyl)benzenesulfonamide] | 957 | 32.7 |  | 1880 | 0.51 | 17.4 | 10.0 |  |  |  |  | 95.2 | 344

Reference: PMC12243159 (RSC Medicinal Chemistry, 2025)
